{"source": "ChEMBL document CHEMBL1126136", "about": "“Stereoselective LSD-like activity in d-lysergic acid amides of (R)- and (S)-2-aminobutane” (J Med Chem, 1992)", "key": {"[1]": {"target": "T1, 5-hydroxytryptamine receptor 1A (Rattus norvegicus, UniProt P19327)", "T1 sequence (P19327 whole entry)": "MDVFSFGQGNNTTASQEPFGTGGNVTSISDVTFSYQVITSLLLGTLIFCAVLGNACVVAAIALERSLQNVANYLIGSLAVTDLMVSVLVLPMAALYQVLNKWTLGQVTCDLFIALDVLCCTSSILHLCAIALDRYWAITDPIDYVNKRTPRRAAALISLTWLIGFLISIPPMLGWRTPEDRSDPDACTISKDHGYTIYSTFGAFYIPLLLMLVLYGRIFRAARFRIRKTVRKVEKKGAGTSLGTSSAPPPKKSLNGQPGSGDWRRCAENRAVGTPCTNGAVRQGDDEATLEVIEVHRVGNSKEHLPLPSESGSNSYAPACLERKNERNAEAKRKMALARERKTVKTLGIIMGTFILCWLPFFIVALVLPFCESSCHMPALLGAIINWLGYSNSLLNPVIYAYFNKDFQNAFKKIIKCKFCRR", "experiment": "Affinity in displacing [3H]8-OH-DPAT from rat hippocampal 5-HT1A receptor.", "type": "tissue-based, Hippocampus", "how_it_was_run": "(§1)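 Male Sprague-Dawley rat hippocampal homogenate (pooled from 10–20 rats, sucrose-washed, preincubated twice at 37 °C). Membranes at 200–400 µg protein in 50 mM Tris HCl pH 7.4 with 0.5 mM EDTA, 0.1% ascorbate and 10 µM pargyline. Displacement of 1.0 nM [3H]-8-OH-DPAT, 10 min at 37 °C, then filtered. Nonspecific binding defined with 10 µM serotonin. Triplicates; 3–4 experiments.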"}, "Rattus norvegicus [2]": {"species": "Rattus norvegicus", "experiment": "Potency of compound in 1-trained rats", "type": "functional"}, "Rattus norvegicus [3]": {"system": "Rattus norvegicus", "experiment": "Percentage of animals selecting drug lever at a dose 23 nmol/kg", "type": "functional", "how_it_was_run": "(§2)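 Two-lever drug discrimination in rats trained to tell ip LSD tartrate (0.08 mg/kg, 186 nmol/kg, 30 min pretreatment) from saline, FR50 food schedule. Test drugs were given ip in saline. Test sessions ran under extinction and ended at 50 presses on one lever. Read-out was the percentage of rats selecting the drug lever at each dose; an 85% accuracy criterion applied.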"}, "Rattus norvegicus [4]": {"system": "Rattus norvegicus", "experiment": "Percentage of animals selecting drug lever at a dose 47nmol/kg", "type": "functional", "how_it_was_run": "as §2"}, "Rattus norvegicus [5]": {"system": "Rattus norvegicus", "experiment": "Percentage of animals selecting drug lever at a dose 6 nmol/kg", "type": "functional", "how_it_was_run": "as §2"}, "Rattus norvegicus [6]": {"system": "Rattus norvegicus", "experiment": "Percentage of animals selecting drug lever at a dose 93 nmol/kg", "type": "functional", "how_it_was_run": "as §2"}, "Rattus norvegicus [7]": {"species": "Rattus norvegicus", "experiment": "Potency of compound in 1-trained rats measured as ED50 relative to LSD", "type": "functional"}, "Rattus norvegicus [8]": {"system": "Rattus norvegicus", "experiment": "Percentage of animals selecting drug lever at a dose 186 nmol/kg", "type": "functional", "how_it_was_run": "as §2"}, "Rattus norvegicus [9]": {"system": "Rattus norvegicus", "experiment": "Percentage of animals selecting drug lever at a dose 290 nmol/kg", "type": "functional", "how_it_was_run": "as §2"}, "Rattus norvegicus [10]": {"system": "Rattus norvegicus", "experiment": "Percentage of animals selecting drug lever at a dose 372 nmol/kg", "type": "functional", "how_it_was_run": "as §2"}, "Rattus norvegicus [11]": {"system": "Rattus norvegicus", "experiment": "Percentage of animals selecting drug lever at a dose 465 nmol/kg", "type": "functional", "how_it_was_run": "as §2"}, "[12]": {"target": "T2, Serotonin receptor 2a and 2b (5HT2A and 5HT2B) (Rattus norvegicus, UniProt P30994+P14842)", "experiment": "Affinity in displacing [125I](R)-DOI from rat cortical homogenate 5-hydroxytryptamine 2 receptor.", "how_it_was_run": "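Male Sprague-Dawley rat frontal cortex homogenate (pooled from 10–20 rats, sucrose-washed, preincubated twice at 37 °C). Membranes at 200–400 µg protein in 50 mM Tris HCl pH 7.4 with 0.5 mM EDTA, 0.1% ascorbate, 10 µM pargyline and 10 mM MgCl2. Displacement of 0.25 nM [125I]-(R)-DOI, 15 min at 37 °C, then filtered and gamma-counted. Triplicates; Ki from 3–4 experiments.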"}, "[13]": {"target": "T1, 5-hydroxytryptamine receptor 1A", "experiment": "Affinity in displacing [3H]8-OH-DPAT from rat hippocampal 5-hydroxytryptamine 1A receptor.", "type": "tissue-based, Hippocampus", "how_it_was_run": "as §1"}, "Rattus norvegicus [14]": {"system": "Rattus norvegicus", "experiment": "Percentage of animals selecting drug lever at a dose 279 nmol/kg", "type": "functional", "how_it_was_run": "as §2"}, "Rattus norvegicus [15]": {"system": "Rattus norvegicus", "experiment": "Percentage of animals selecting drug lever at a dose 301 nmol/kg", "type": "functional", "how_it_was_run": "as §2"}, "Rattus norvegicus [16]": {"system": "Rattus norvegicus", "experiment": "Percentage of animals selecting drug lever at a dose 139 nmol/kg", "type": "functional", "how_it_was_run": "as §2"}, "Rattus norvegicus [17]": {"system": "Rattus norvegicus", "experiment": "Percentage of animals selecting drug lever at a dose 163 nmol/kg", "type": "functional", "how_it_was_run": "as §2"}, "[18]": {"target": "T2, Serotonin receptor 2a and 2b (5HT2A and 5HT2B)", "experiment": "Affinity in displacing [125I](R)-DOI from rat cortical homogenate 5-HT2 receptor.", "how_it_was_run": "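Male Sprague-Dawley rat frontal cortex homogenate (pooled from 10–20 rats, sucrose-washed, preincubated twice at 37 °C). Membranes at 200–400 µg protein in 50 mM Tris HCl pH 7.4 with 0.5 mM EDTA, 0.1% ascorbate, 10 µM pargyline and 10 mM MgCl2. Triplicates; Ki from 3–4 experiments.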"}, "Rattus norvegicus [19]": {"system": "Rattus norvegicus", "experiment": "Percentage of animals selecting drug lever at a dose 12 nmol/kg", "type": "functional", "how_it_was_run": "as §2"}}}
{"compound": "CCN(CC)C(=O)[C@@H]1C=C2c3cccc4[nH]cc(c34)C[C@H]2N(C)C1", "note": "[LYSERGIDE]", "values": [{"measurement": "Ki", "setting": "[1]", "result": 5.05, "unit": "nM"}, {"measurement": "ED50", "setting": "Rattus norvegicus [2]", "result": 0.0275, "unit": "µmol/kg"}, {"measurement": "SDL", "setting": "Rattus norvegicus [3]", "result": 36, "unit": "%"}, {"measurement": "SDL", "setting": "Rattus norvegicus [4]", "result": 78, "unit": "%"}, {"measurement": "SDL", "setting": "Rattus norvegicus [5]", "result": 0, "unit": "%"}, {"measurement": "SDL", "setting": "Rattus norvegicus [6]", "result": 100, "unit": "%"}]}
{"compound": "CC[C@H](C)NC(=O)[C@@H]1C=C2c3cccc4[nH]cc(c34)C[C@H]2N(C)C1", "values": [{"measurement": "ED50", "setting": "Rattus norvegicus [2]", "result": 0.124, "unit": "µmol/kg"}, {"measurement": "Relative potency", "setting": "Rattus norvegicus [7]", "result": 0.22}, {"measurement": "SDL", "setting": "Rattus norvegicus [8]", "result": 75, "unit": "%"}, {"measurement": "SDL", "setting": "Rattus norvegicus [9]", "result": 67, "unit": "%"}, {"measurement": "SDL", "setting": "Rattus norvegicus [10]", "result": 75, "unit": "%"}, {"measurement": "SDL", "setting": "Rattus norvegicus [11]", "result": 100, "unit": "%"}, {"measurement": "SDL", "setting": "Rattus norvegicus [4]", "result": 13, "unit": "%"}, {"measurement": "SDL", "setting": "Rattus norvegicus [6]", "result": 50, "unit": "%"}, {"measurement": "Ki", "setting": "[12]", "result": 7.76, "unit": "nM"}, {"measurement": "Ki", "setting": "[13]", "result": 4.61, "unit": "nM"}]}
{"compound": "CN1C[C@H](C(=O)N2CCCC2)C=C2c3cccc4[nH]cc(c34)C[C@H]21", "values": [{"measurement": "ED50", "setting": "Rattus norvegicus [2]", "result": 0.168, "unit": "µmol/kg"}, {"measurement": "Relative potency", "setting": "Rattus norvegicus [7]", "result": 0.16}, {"measurement": "SDL", "setting": "Rattus norvegicus [8]", "result": 60, "unit": "%"}, {"measurement": "SDL", "setting": "Rattus norvegicus [14]", "result": 67, "unit": "%"}, {"measurement": "SDL", "setting": "Rattus norvegicus [15]", "result": 82, "unit": "%"}, {"measurement": "SDL", "setting": "Rattus norvegicus [4]", "result": 22, "unit": "%"}, {"measurement": "SDL", "setting": "Rattus norvegicus [6]", "result": 22, "unit": "%"}, {"measurement": "SDL", "setting": "Rattus norvegicus [16]", "result": 27, "unit": "%"}, {"measurement": "SDL", "setting": "Rattus norvegicus [17]", "result": 40, "unit": "%"}]}
{"compound": "CC[C@@H](C)NC(=O)[C@@H]1C=C2c3cccc4[nH]cc(c34)C[C@H]2N(C)C1", "values": [{"measurement": "Ki", "setting": "[18]", "result": 2.63, "unit": "nM"}, {"measurement": "Ki", "setting": "[1]", "result": 2.01, "unit": "nM"}, {"measurement": "ED50", "setting": "Rattus norvegicus [2]", "result": 0.033, "unit": "µmol/kg"}, {"measurement": "Relative potency", "setting": "Rattus norvegicus [7]", "result": 0.82}, {"measurement": "SDL", "setting": "Rattus norvegicus [8]", "result": 88, "unit": "%"}, {"measurement": "SDL", "setting": "Rattus norvegicus [3]", "result": 50, "unit": "%"}, {"measurement": "SDL", "setting": "Rattus norvegicus [4]", "result": 75, "unit": "%"}, {"measurement": "SDL", "setting": "Rattus norvegicus [6]", "result": 75, "unit": "%"}, {"measurement": "SDL", "setting": "Rattus norvegicus [19]", "result": 13, "unit": "%"}]}
